Assay outcomes from PubChem BioAssay.
RORa activator – activates the human nuclear receptor RORA; P35398; CHO-K1 Gal4-RORA LBD luciferase reporter, luminescence; percent increase over mock-subtracted basal signal; activation, % at 10 µM; actives 1.5% (n = 65,000); AID 560;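 active = activation above the mean of all tested compounds plus 3 SD, cut at about 49% in these data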
M1 agonist – M1 muscarinic receptor agonism. actives 3% (n = 64,000). B-score at 10 µM. CHO-M1 cells, Fluo-4 calcium fluorescence, agonist mode; active compounds read high. AID 626;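 active = fluorescence rise, raw or as B-score row- and column-corrected plate score, outside the 99.7% band of its plate's samples, either direction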
D1 mod – D1 dopamine receptor (human) allosteric modulation; actives 5.9% (n = 58,000); B-score at 10 µM; HEK293 D1, CRE-luciferase, dopamine EC30 potentiation; actives deviate in either direction; AID 641;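 active = luminescence count or its row- and column-corrected plate score outside the 99.7% band of the plate's sample wells, on either side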
Target sequence (P21728 whole entry, looked up): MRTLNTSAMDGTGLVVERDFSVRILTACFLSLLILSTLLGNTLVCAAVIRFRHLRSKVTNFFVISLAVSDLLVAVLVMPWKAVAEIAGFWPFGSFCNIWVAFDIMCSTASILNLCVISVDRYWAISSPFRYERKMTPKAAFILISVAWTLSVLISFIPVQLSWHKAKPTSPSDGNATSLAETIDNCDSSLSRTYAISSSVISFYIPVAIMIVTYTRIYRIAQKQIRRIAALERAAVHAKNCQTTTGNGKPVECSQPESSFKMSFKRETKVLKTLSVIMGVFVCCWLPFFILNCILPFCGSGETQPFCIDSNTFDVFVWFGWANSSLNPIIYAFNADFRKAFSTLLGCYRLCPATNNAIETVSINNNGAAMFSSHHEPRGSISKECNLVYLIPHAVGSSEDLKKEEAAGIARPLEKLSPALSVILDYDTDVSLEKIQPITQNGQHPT
M1 antagonist – blocks the rat M1 muscarinic receptor response to acetylcholine. P08482. B-score at 10 µM. AID 628. CHO-M1 cells, Fluo-4 calcium, ACh EC80 antagonist mode; active compounds read low. actives 3.4% (n = 64,000);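 active = calcium fluorescence response, raw or row-and-column corrected B-score, differing from the plate sample mean either way at a set confidence level, mostly lower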
Htt clearance – mutant huntingtin protein clearance; actives 0.42% (n = 47,000); AID 853; inhibition, % at 1.5 µM; HeLa Exon1htt(103Q)mCFP, aggregate imaging; zero = plate's median compound well;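 active = inhibition of aggregate fluorescence above about 70%, also judged a hit by eye on the cell image, limit read from the data, passing the limit was not always enough; inconclusive = no rule stated for this call; inactive = not judged a hit on image review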;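 also: cells exposed to compound for three days before fixation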
SF-1 act – activates the human nuclear receptor SF-1. CHO-K1 Gal4-SF-1 LBD luciferase reporter; % increase over DMSO SF-1-specific signal. activation, % at 10 µM. actives 1.9% (n = 65,000). AID 522;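 active = activation above the mean activation of all tested compounds plus 3 SD, cut at about 50% in these data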
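material = CHO-K1 cells with Gal4–hSF-1 LBD chimera plus Gal4-driven luciferase | compound = 10 µM single point, 1% DMSO | incubation = 20 h compound exposure at 37 °C after 1 h cell settling | measured by = SteadyLite luciferase luminescence | evaluation = percent activation relative to DMSO median and mock-transfected background | control set = DMSO negative control and −SF1 background wells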
Hits are given with their value; . = inactive; ? = inconclusive; / = no result shown. Most compounds without a hit are left out; they make up all but 11% or so of the library.

SMILES	RORa activator	M1 agonist	D1 mod	M1 antagonist	Htt clearance	SF-1 act
CCOC(=O)c1sc(NC(=O)c2ccccc2OC)nc1C	/	/	/	/	.	/
Cc1cccc2nc(CSCc3ccco3)cn12	.	.	.	.	/	55
O=S(=O)(Nc1nc2ccccc2nc1NCc1ccco1)c1ccc(Cl)cc1	.	.	-3.51	.	.	.
CCOc1ccc2[nH]c(=O)c(CN(Cc3cccnc3)C(=O)Nc3ccccc3OC)cc2c1	.	.	.	.	.	.
Cc1cccc(/N=C/c2c(O)[nH]c3ccccc23)n1	85.9	.	.	.	.	102.7
Clc1ccc2oc(-c3ccccn3)nc2c1	.	.	.	.	.	59.1
Cc1ccc(-c2nnn(CC(=O)N(CC(=O)NC3CCCCC3)c3cnc4ccccc4c3)n2)o1	.	.	.	.	/	.
O=C(Nc1nncs1)c1c(F)c(F)c(F)c(F)c1F	.	.	.	1.04	/	.
C(=N\n1cnnc1)/c1ccccc1OCCOc1ccccc1	.	.	.	.	.	.
COc1cc(N2C(=O)NC3CC2(C)Oc2ccc(Br)cc23)cc(OC)c1OC (configuration not stated)	.	.	.	.	/	.
CC1CCN(S(=O)(=O)c2ccc(NC(=O)Cn3nnc(-c4ccccc4F)n3)cc2)CC1	52.7	/	.	/	.	.
N#Cc1c(NC(=O)Cn2cnc3ccccc3c2=O)oc(-c2ccccc2)c1-c1ccccc1	.	.	-4.71	.	/	.
O=C(COc1ccccc1)Nc1ncc2c(n1)CCCC2=O	.	.	.	.	.	.
Nc1c(Br)cc2oc(-c3ccccc3)nc2c1Br	52.3	.	.	.	/	75.6
Cc1ccc(-c2nnc(Nc3ccccc3)o2)cc1	.	.	-4.19	.	/	.
Cc1cc(C)n2nc3nc4c(cc3c2n1)CCCC4	.	.	/	.	/	.
COc1ccccc1Nc1nc2ccccc2[nH]1	.	.	.	.	.	65.5
CCCCc1nnc(SCCSc2nnc(CCCC)n2N)n1N	.	.	.	.	/	.
O=c1cc(Nc2ccc3c(c2)OCCO3)[nH]c(=O)n1C1CCCCC1	.	.	.	.	/	.
CCCCC(CC)C(=O)Nc1ccccc1C(=O)NC(C)C (configuration not stated)	.	.	.	.	.	.
O=C(CCN1CCN(CCC(=O)c2ccccc2)CC1)c1ccccc1	.	.	.	.	/	.
CCOC(=O)CC(=O)CSc1nc2ccccc2c(=O)n1-c1ccc(C(=O)N2CCOCC2)cc1	.	.	.	.	/	.
Cc1ccc(/C=N/c2sc3c(c2C#N)CCCCC3)o1	.	.	.	.	/	54.4
CCOC(=O)c1sc(NC(=O)c2c(C)nn(Cc3ccccc3)c2C)cc1C	.	.	-3.2	.	/	.
Cc1nc2ccccc2c2oc(C(=O)N3CCN(C(=O)c4ccco4)CC3)cc12	.	.	.	.	/	.
SMILES	RORa activator	M1 agonist	D1 mod	M1 antagonist	Htt clearance	SF-1 act
CCC(Sc1nc2n[nH]c(C)c2c(=N)n1-c1ccc(C)c(Cl)c1)C(=O)N1CCOCC1 (configuration not stated)	.	.	.	.	/	.
Cc1ccc(CNc2ccc3c(c2)ncn3C)cc1	63.0	/	.	/	.	57.1
COc1ccc(C(=O)Nc2ccc(F)cc2F)cc1OC	/	/	/	/	.	/
N#CC1=C(N)N2C(=C(C#N)C13CCCCC3)SC1CCCCC12O (configuration not stated)	.	.	/	.	/	.
Cc1cccc(C(=O)Nc2ncc(CN3CCOCC3)s2)c1	.	.	.	.	/	.
O=C(Oc1cccc(Oc2ccccc2)c1)N1CCOCC1	.	.	.	.	.	.
CCCCOc1ccc(C)cc1CN(CCO)CCO	.	.	.	2.05	/	.
O=C(COC(=O)CCCN1C(=O)c2ccccc2C1=O)Nc1ncc(Cl)cc1Cl	.	.	.	.	71.9	.
COc1ccc(C(=O)N(Cc2ccco2)C(C(=O)NC2CCCC2)c2ccc(O)cc2)cc1OC (configuration not stated)	.	2.6	.	.	/	.
Cc1ccc2nc(Nc3ncc4c(n3)CCCC4=O)nc(C)c2c1	.	.	.	-2.74	/	.
Cn1c(=N)c(S(=O)(=O)c2ccc(Cl)cc2)cc2c(=O)n3ccccc3nc21	.	.	4.83	.	.	.
COC(=O)CC(=O)CSc1nc2c(cc1C#N)CCCCC2	.	.	/	.	/	78.0
CN(C(=O)CSc1nc2c(c(=O)[nH]1)CCCC2)C1CCCCC1	.	.	.	.	.	.
CC(N=c1ccccn1C(=O)Nc1ccc(F)cc1)c1ccco1 (configuration not stated)	.	.	.	.	.	.
O=C(CNC(=O)c1ccccc1C(=O)O)c1ccccc1	.	.	.	.	.	55.6
CCCCOC(=O)n1c(SCC(=O)N(C)C)nc2ccccc21	.	.	-7.31	.	.	.
CCOc1ncccc1C(=O)OCc1cc(=O)n2c(n1)sc1ccccc12	.	.	.	.	/	.
O=C(Cn1c(=O)oc2ccccc21)c1ccccc1	.	.	-2.62	.	.	.
Cc1cccc(/N=C/c2c(O)cc(C)oc2=O)n1	.	.	.	.	/	.
O=C(O)c1nc2ccccc2nc1C(=O)O	.	.	.	.	.	58
Cc1cc(NC(=O)C2CC(c3ccc(Cl)cc3)=NO2)no1 (configuration not stated)	/	/	/	/	.	/
Cc1cccc(NC(=O)Cc2noc3ccccc23)c1	/	/	/	/	84.0	/
CCC(Sc1nc(=O)cc(N)n1CCc1ccccc1)C(=O)Nc1cc(C)on1 (configuration not stated)	.	.	-5.11	.	/	.
CC(C)(C)n1ncc2c(=O)n(CC(=O)NCc3ccc(F)cc3)cnc21	67	.	.	.	.	92
CC1(C)Cc2c(C#N)c(NCC3CCCO3)nc(-c3ccco3)c2CO1 (configuration not stated)	.	.	/	.	.	.
SMILES	RORa activator	M1 agonist	D1 mod	M1 antagonist	Htt clearance	SF-1 act
CCCOC(=O)c1ccc(NC(=O)COC)cc1	/	/	/	/	.	/
COc1cc(C2Nn3c(nnc3-c3ccccc3OC)S2)ccc1O (configuration not stated)	/	/	/	/	.	/
CCN(CC)S(=O)(=O)c1ccc(Nc2nc3ccccc3n3nnnc23)cc1	70.2	.	.	.	/	.
Cc1cccc(-n2c(SCC(=O)Nc3ccc4c(c3)OCO4)nnc2-c2ccoc2C)c1	.	.	-3.36	.	.	.
O=C1OC(Nc2ccc(Br)cn2)c2ccccc21 (configuration not stated)	.	.	.	.	.	.
CN(C1=NC(=O)C(CC(=O)Nc2ccc(Br)cc2)S1)c1ccc(O)cc1 (configuration not stated)	.	.	-3.78	.	.	.
COCc1c(C)cc(C)c(/C=N/O)c1C	.	.	.	11.8	/	.
CCn1c(=O)c(C(=O)CN2CCCc3ccccc32)c(N)n(Cc2ccccc2)c1=O	.	.	.	.	/	.
O=C(Cc1ccccc1)Nc1ccc(NC(=O)c2ccco2)nc1	.	.	.	.	.	59.3
CCOC(=O)c1ccc(NC(=O)c2nn(C)cc2Br)cc1	76	.	.	.	.	.
CCCCC(=O)NC(Nc1ccc(C)cn1)(C(=O)OCC)C(F)(F)F (configuration not stated)	.	.	.	.	.	.
O=S(=O)(Cc1cccc(F)c1)c1c[nH]c2ccccc12	.	.	.	.	.	.
COc1ccc(C(CC(=O)NCCCN2CCOCC2)NS(=O)(=O)c2ccc(C)cc2)cc1 (configuration not stated)	.	.	.	.	.	.
Cc1nc(NC2=NCN(CCN3CCOCC3)CN2)nc2c(C)cccc12	.	.	.	.	.	.
CCOC(=O)CSc1nc(N)cc(=O)[nH]1	.	.	.	.	/	.
COc1ccc(NC(=O)c2cnc3ccccn3c2=O)cc1OC	52.8	.	.	.	/	.
